≈ marks a conversion by molar mass, not a printed value. Calls of active or inactive are those of the source. The rule behind the calls is not given here.
Assays:
HepG2 [1] = experiment: Antiproliferative activity against human HepG2 cells assessed as growth inhibition at 0.6 ug/ml after 48 hrs by SRB assay; format: functional; conditions: HepG2, 48 h, read-out: GI
Outline: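 Single-concentration SRB screen. HepG2 cells were grown in MEM-EBSS with 10% FBS and exposed to 0.6 µg/mL compound for 48 h alongside untreated controls. Cells were fixed with TCA and stained with SRB, then read at 492 nm. Results are given as % inhibition versus control, from triplicates reported as mean and SD.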

[2] = molecular target: T1, DNA topoisomerase 1 (Homo sapiens) (UniProt P11387); conditions: 18 to 36 uM
T1 sequence (whole entry): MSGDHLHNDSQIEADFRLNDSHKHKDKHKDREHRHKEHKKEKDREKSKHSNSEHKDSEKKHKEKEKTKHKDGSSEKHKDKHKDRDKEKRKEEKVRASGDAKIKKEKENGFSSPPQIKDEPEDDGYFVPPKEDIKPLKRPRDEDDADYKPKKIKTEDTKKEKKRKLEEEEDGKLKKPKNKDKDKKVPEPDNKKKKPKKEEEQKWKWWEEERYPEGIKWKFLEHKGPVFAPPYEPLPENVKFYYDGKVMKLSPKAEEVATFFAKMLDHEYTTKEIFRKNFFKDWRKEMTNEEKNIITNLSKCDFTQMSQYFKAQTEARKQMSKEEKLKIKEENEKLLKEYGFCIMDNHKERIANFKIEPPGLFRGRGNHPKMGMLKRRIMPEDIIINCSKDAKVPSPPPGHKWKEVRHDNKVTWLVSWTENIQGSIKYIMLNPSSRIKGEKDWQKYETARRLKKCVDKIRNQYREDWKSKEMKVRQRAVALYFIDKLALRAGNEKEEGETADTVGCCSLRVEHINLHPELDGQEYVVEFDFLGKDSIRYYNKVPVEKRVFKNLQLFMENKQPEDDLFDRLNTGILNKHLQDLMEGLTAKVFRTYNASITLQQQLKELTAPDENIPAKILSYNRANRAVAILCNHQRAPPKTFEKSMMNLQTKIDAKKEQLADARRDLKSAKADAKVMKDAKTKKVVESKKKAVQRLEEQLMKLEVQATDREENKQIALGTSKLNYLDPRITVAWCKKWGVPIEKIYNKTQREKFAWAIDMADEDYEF

[3] = Antiproliferative activity against human MCF7/ADR cells assessed as growth inhibition after 24 to 48 hrs by SRB assay; format: functional, cell-based; conditions: NCI/ADR-RES
Outline: (§1)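 Parental MCF-7 cells and doxorubicin-resistant MCF-7/ADrR cells were tested; the resistant line was maintained in medium containing DOX. Each line was treated at 0.039–2.5 µg/mL for 24 and 48 h. Growth was read by SRB staining after TCA fixation, with absorbance at 492 nm. IC50 is the concentration reducing cell number to 50% of control, from triplicates.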

[4] = molecular target: DNA topoisomerase 2-alpha (Homo sapiens) (UniProt P11388); experiment: Inhibition of human DNA topoisomerase 2 assessed as decatenation of kinetoplast DNA at 15 ug/ml after 30 mins
Outline: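 Decatenation assay with 0.15 µg kinetoplast DNA and 4 U human Top II. Buffer was 50 mM Tris-HCl pH 8, 120 mM KCl, 10 mM MgCl2, 0.5 mM ATP, 0.5 mM DTT and 30 µg/mL BSA, incubated at 37 °C for 30 min with or without compound. Reactions were stopped with Sarkosyl loading dye and run on 1% agarose in TAE at 4 V/cm for 40 min. Gels were stained with ethidium bromide and imaged under UV.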

[5] = molecular target: T1, DNA topoisomerase 1 (Homo sapiens); experiment: Inhibition of human DNA topoisomerase 1 assessed as decrease in mobility of relaxed isomers of supercoiled pBR322 DNA at 15 uM after 30 mins
Outline: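 Gel-based relaxation assay with 1 unit human Top I. Enzyme was preincubated with compound at 37 °C for 20 min, then 0.5 µg supercoiled pBR322 DNA was added and incubated at 37 °C for 30 min. Reactions were stopped with 0.5% SDS, bromophenol blue and 15% glycerol. Relaxed and supercoiled forms were resolved by agarose electrophoresis.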

HCT-116 [6] = experiment: Cell cycle arrest in human HCT116 cells assessed as accumulation at G2/M phase at 0.5 ug/ml after 24 hrs using propidium iodide staining by flow cytometric analysis (reference value: 22.2%); format: functional
HCT-116 [7] = experiment: Cell cycle arrest in human HCT116 cells assessed as accumulation at S phase at 0.5 ug/ml after 24 hrs using propidium iodide staining by flow cytometric analysis (reference value: 29.1%); format: functional
HCT-116 [8] = experiment: Cell cycle arrest in human HCT116 cells assessed as accumulation at G0/G1 phase at 0.5 ug/ml after 24 hrs using propidium iodide staining by flow cytometric analysis (reference value: 48.7%); format: functional
HCT-116 [9] = experiment: Cell cycle arrest in human HCT116 cells assessed as accumulation at G2/M phase at 0.5 ug/ml after 12 hrs using propidium iodide staining by flow cytometric analysis (reference value: 22.2%); format: functional
HCT-116 [10] = experiment: Cell cycle arrest in human HCT116 cells assessed as accumulation at S phase at 0.5 ug/ml after 12 hrs using propidium iodide staining by flow cytometric analysis (reference value: 29.1%); format: functional
HCT-116 [11] = experiment: Cell cycle arrest in human HCT116 cells assessed as accumulation at G0/G1 phase at 0.5 ug/ml after 12 hrs using propidium iodide staining by flow cytometric analysis (reference value: 48.7%); format: functional
HCT-116 [12] = experiment: Cell cycle arrest in human HCT116 cells assessed as accumulation at G2/M phase at 0.5 ug/ml after 4 hrs using propidium iodide staining by flow cytometric analysis (reference value: 22.2%); format: functional
HCT-116 [13] = experiment: Cell cycle arrest in human HCT116 cells assessed as accumulation at S phase at 0.5 ug/ml after 4 hrs using propidium iodide staining by flow cytometric analysis (reference value: 29.1%); format: functional
HCT-116 [14] = experiment: Cell cycle arrest in human HCT116 cells assessed as accumulation at G0/G1 phase at 0.5 ug/ml after 4 hrs using propidium iodide staining by flow cytometric analysis (reference value: 48.7%); format: functional
MCF7 = experiment: Antiproliferative activity against human MCF7 cells assessed as growth inhibition after 24 to 48 hrs by SRB assay; format: functional, cell-based; outline: as §1
HCT-116 [15] = experiment: Antiproliferative activity against human HCT116 cells assessed as growth inhibition after 48 hrs by SRB assay; format: functional, cell-based; conditions: HCT-116, 48 h
Outline: (§2)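 SRB assay. Cells were seeded at 4×10^3–8×10^3/mL in MEM-EBSS with 10% heat-inactivated FBS at 37 °C and 5% CO2, then treated at 0.039, 0.15, 0.63 and 2.5 µg/mL for 24 or 48 h. Cells were fixed with 50% TCA, stained with 0.4% SRB in 1% acetic acid and solubilized in 10 mM Trizma base, with absorbance read at 492 nm. IC50 is the concentration giving 50% of control cell number, from triplicates reported as mean and SD.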

HCT-116 [16] = experiment: Antiproliferative activity against human HCT116 cells assessed as growth inhibition after 24 hrs by SRB assay; format: functional, cell-based; conditions: HCT-116, 24 h; outline: as §2
HepG2 [17] = experiment: Antiproliferative activity against human HepG2 cells assessed as growth inhibition after 48 hrs by SRB assay; format: functional, cell-based; conditions: HepG2, 48 h; outline: as §2
HepG2 [18] = experiment: Antiproliferative activity against human HepG2 cells assessed as growth inhibition after 24 hrs by SRB assay; format: functional, cell-based; conditions: HepG2, 24 h; outline: as §2
[19] = molecular target: DNA topoisomerase 2-alpha (Homo sapiens) (UniProt P11388); conditions: 100 ug/ml

Chain of DNA topoisomerase 2-alpha (Homo sapiens) (P11388 whole entry): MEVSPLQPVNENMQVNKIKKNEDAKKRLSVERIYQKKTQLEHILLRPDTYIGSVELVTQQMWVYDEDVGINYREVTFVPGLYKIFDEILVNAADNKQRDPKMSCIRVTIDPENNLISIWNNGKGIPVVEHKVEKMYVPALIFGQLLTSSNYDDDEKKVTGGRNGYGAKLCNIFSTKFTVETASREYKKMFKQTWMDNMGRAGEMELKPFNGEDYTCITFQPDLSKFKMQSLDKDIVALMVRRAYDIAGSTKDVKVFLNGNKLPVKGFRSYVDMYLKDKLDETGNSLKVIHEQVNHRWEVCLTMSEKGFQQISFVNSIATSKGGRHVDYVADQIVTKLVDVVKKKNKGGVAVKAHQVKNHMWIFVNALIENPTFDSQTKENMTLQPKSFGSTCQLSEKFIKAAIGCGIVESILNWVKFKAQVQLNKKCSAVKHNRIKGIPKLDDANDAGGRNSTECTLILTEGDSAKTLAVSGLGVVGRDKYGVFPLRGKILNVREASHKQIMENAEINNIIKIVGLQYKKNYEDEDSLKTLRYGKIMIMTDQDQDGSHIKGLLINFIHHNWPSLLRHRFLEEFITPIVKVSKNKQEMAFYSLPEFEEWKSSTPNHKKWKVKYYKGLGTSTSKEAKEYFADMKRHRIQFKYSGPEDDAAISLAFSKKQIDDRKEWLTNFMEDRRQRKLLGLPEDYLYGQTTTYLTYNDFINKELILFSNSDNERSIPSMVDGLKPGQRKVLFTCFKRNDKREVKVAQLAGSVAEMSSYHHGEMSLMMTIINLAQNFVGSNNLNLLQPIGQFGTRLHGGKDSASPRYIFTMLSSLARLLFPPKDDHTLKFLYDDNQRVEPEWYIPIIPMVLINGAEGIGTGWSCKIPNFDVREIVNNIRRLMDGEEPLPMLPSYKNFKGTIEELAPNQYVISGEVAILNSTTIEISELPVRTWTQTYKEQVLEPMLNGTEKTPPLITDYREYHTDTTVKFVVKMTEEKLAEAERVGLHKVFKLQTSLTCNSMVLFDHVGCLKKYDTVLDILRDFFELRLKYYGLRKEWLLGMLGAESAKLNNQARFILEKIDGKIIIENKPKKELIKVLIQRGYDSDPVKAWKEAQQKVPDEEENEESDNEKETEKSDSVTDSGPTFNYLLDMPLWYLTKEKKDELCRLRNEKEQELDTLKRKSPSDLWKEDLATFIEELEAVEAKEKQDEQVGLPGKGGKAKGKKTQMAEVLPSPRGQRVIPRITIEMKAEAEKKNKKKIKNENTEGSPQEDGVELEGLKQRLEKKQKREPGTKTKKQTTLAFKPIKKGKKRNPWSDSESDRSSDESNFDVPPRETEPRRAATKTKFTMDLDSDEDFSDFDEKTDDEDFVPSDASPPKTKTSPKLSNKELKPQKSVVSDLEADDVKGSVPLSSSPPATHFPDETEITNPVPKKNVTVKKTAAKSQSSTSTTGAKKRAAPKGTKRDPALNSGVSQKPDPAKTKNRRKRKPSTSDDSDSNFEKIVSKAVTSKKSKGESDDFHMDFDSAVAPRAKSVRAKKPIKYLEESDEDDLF

Compound | inhibition of growth at 0.6 µg/mL (HepG2 [1]) [%] | IC50 (HCT-116 [15]) [nM] | IC50 (HCT-116 [16]) [nM] | IC50 (HepG2 [17]) [nM] | IC50 (HepG2 [18]) [nM] | other results
CC[C@@]1(O)C(=O)OCc2c1cc1n(c2=O)Cc2cc3cc(O)ccc3nc2-1 [HYDROXYCAMPTOTHECIN] | 85.4 |  |  |  |  | inhibition [2]: Active
COc1ccc2c(c[n+]3c4c2ccc2c5c(cc(c24)CC3)OCO5)c1O | 50 |  |  |  |  | 
COc1cccc2c1C(=O)c1c(O)c3c(c(O)c1C2=O)C[C@@](O)(C(=O)CO)C[C@@H]3O[C@H]1C[C@H](N)[C@H](O)[C@H](C)O1 [DOXORUBICIN] |  |  |  |  |  | IC50 [3]: 24.4 µg/mL (≈ 44.9 µM)
COc1ccc2c(c[n+]3c4c2ccc2c5c(cc(c24)CC3)OCO5)c1OC(=O)c1ccc(C)cc1 | 63.7 |  |  |  |  | 
COc1ccc2c(c[n+]3c4c2ccc2c5c(cc(c24)CC3)OCO5)c1OC(=O)c1ccc(F)cc1 | 70.3 |  |  |  |  | 
COc1ccc2c(c[n+]3c4c2ccc2c5c(cc(c24)CC3)OCO5)c1OS(=O)(=O)c1ccccc1 | 56.2 |  |  |  |  | 
COc1ccc2c(c[n+]3c4c2ccc2c5c(cc(c24)CC3)OCO5)c1OC(=O)c1ccc(F)c([N+](=O)[O-])c1 | 69.6 |  |  |  |  | 
COc1ccc2c(c[n+]3c4c2ccc2c5c(cc(c24)CC3)OCO5)c1OC(=O)c1ccccc1.[Cl-] | 86.6 | 410 | 5610 | 140 | 470 | inhibition [4]: Active; inhibition [5]: Active; Activity (HCT-116 [6]): 73.3%; Activity (HCT-116 [7]): 24.6%; Activity (HCT-116 [8]): 2.18%; Activity (HCT-116 [9]): 51.8%; Activity (HCT-116 [10]): 45.9%; Activity (HCT-116 [11]): 2.29%; Activity (HCT-116 [12]): 29.3%; Activity (HCT-116 [13]): 57.5%; Activity (HCT-116 [14]): 13.2%; IC50 [3]: 3.66 µg/mL; IC50 (MCF7): 2.5 µg/mL
COc1cc([C@@H]2c3cc4c(cc3[C@@H](O[C@@H]3O[C@@H]5CO[C@@H](C)O[C@H]5[C@H](O)[C@H]3O)[C@H]3COC(=O)[C@H]23)OCO4)cc(OC)c1O |  |  |  |  |  | inhibition [19]: Active
COc1ccc2c(c[n+]3c4c2ccc2c5c(cc(c24)CC3)OCO5)c1OC | 53.4 | 1710 | 560 | 710 | 1200 | 
CCOc1c(OC)ccc2c1c[n+]1c3c2ccc2c4c(cc(c23)CC1)OCO4 | 41.9 |  |  |  |  | 
COc1ccc2c(c[n+]3c4c2ccc2c5c(cc(c24)CC3)OCO5)c1OC(=O)c1ccccc1F | 93.7 | 280 | 420 | 150 | 930 | 
COc1ccc2c(c[n+]3c4c2ccc2c5c(cc(c24)CC3)OCO5)c1OC(=O)c1ccc2c(c1)OCO2 | 88.6 | 450 | 3060 | 220 | 420 | 
COc1ccc2c(c[n+]3c4c2ccc2c5c(cc(c24)CC3)OCO5)c1OC(=O)c1ccc(C)c([N+](=O)[O-])c1 | 50.9 |  |  |  |  | 
COc1ccc(C(=O)Oc2c(OC)ccc3c2c[n+]2c4c3ccc3c5c(cc(c34)CC2)OCO5)cc1[N+](=O)[O-] | 53.6 |  |  |  |  | 
COc1ccc2c(c[n+]3c4c2ccc2c5c(cc(c24)CC3)OCO5)c1OC(C)=O | 88.7 | 840 | 90 | 190 | 1010 | 
COc1ccc2c(c[n+]3c4c2ccc2c5c(cc(c24)CC3)OCO5)c1OCc1ccccc1 | 53.3 |  |  |  |  | 
COc1cc(C(=O)Oc2c(OC)ccc3c2c[n+]2c4c3ccc3c5c(cc(c34)CC2)OCO5)cc(OC)c1OC | 86.5 | 370 | 920 | 320 | 380 | 
COc1ccc2c(c[n+]3c4c2ccc2c5c(cc(c24)CC3)OCO5)c1OC(=O)c1ccc(F)cc1F | 92.5 | 390 | 3110 | 130 | 620 | 
COc1ccc(C(=O)Oc2c(OC)ccc3c2c[n+]2c4c3ccc3c5c(cc(c34)CC2)OCO5)cc1 | 84.5 | 430 | 390 | 410 | 440 | 
CCCCOc1c(OC)ccc2c1c[n+]1c3c2ccc2c4c(cc(c23)CC1)OCO4 | 62.6 |  |  |  |  | 
COc1ccc2c(c[n+]3c4c2ccc2c5c(cc(c24)CC3)OCO5)c1OS(=O)(=O)c1ccc(NC(C)=O)cc1 | 8.9 |  |  |  |  | 
COc1ccc2c(c[n+]3c4c2ccc2c5c(cc(c24)CC3)OCO5)c1OC(=O)c1ccccc1Cl | 62.3 |  |  |  |  | 
COc1ccc2c(c[n+]3c4c2ccc2c5c(cc(c24)CC3)OCO5)c1OCc1ccc(F)cc1F | 50.7 |  |  |  |  | 
